# Published values pooled from the literature.
# Read-out: binding
# PIK3CB: Phosphatidylinositol 4,5-bisphosphate 3-kinase catalytic subunit beta isoform (PIK3CB, Homo sapiens, UniProt P42338)
# NAD-dependent histone deacetylase SIR2: NAD-dependent histone deacetylase SIR2 (Saccharomyces cerevisiae S288c, UniProt P06700)
# UCK2: Uridine-cytidine kinase 2 (UCK2, Homo sapiens, UniProt Q9BZX2)
# mnmE: mnmE (Escherichia coli, UniProt P25522)
# PIKFYVE: 1-phosphatidylinositol 3-phosphate 5-kinase (PIKFYVE, Homo sapiens, UniProt Q9Y2I7)
Structure (SMILES),target,technique,pH,notes,Kd
CCC(=O)N1CCC(C(=O)NCC(=O)N2CCN(c3nc(-c4cnc(N)nc4C(F)F)nc(N4CCOCC4)n3)CC2)CC1,PIK3CB,,,,0.00071 µM
CC(=O)O[C@H]1C(O)O[C@H](COP(=O)(O)OP(=O)(O)OC[C@H]2O[C@@H](n3cnc4c(N)ncnc43)[C@H](O)[C@@H]2O)[C@H]1O (stereo partly drawn),NAD-dependent histone deacetylase SIR2,SPR,,,0.304 µM
[N-]=[N+]=N[C@@H]1[C@H](O)[C@@H](CO)O[C@H]1n1ccc(N)nc1=O,UCK2,fluorescence,,,0.0178 µM
CO[C@H]1O[C@H](CO)[C@@H](O)[C@H](O)[C@@H]1O,"ZG16 (Homo sapiens, UniProt O60844)",NMR,,,15000 µM
O=C(O)c1cccc(Nc2cc(N3CCCCCC3)c3noc4c3c2C(=O)c2ccccc2-4)c1,"Urokinase plasminogen activator surface receptor (Homo sapiens, UniProt Q03405)",,,,0.19 µM
COc1ccc(Nc2nnc(-c3ccc(C(=O)NO)cc3)o2)cc1,"Glycogen synthase kinase-3 beta (GSK3B, Homo sapiens, UniProt P49841)",SPR,,,1 µM
COC(=O)[C@@H](N)CCCCN,"LRP1 (Homo sapiens, UniProt Q07954)",fluorescence,pH 7.4,,370 µM
Nc1nc2c(c(=O)[nH]1)N1CN(c3ccc(C(=O)N[C@@H](CCC(=O)O)C(=O)O)cc3)C[C@H]1CN2,mnmE,ITC,,,~1 µM
Cc1cc2nc3c(=O)[nH]c(=O)nc-3n(C[C@H](O)[C@H](O)[C@H](O)COP(=O)(O)OP(=O)(O)OC[C@H]3O[C@@H](n4cnc5c(N)ncnc54)[C@H](O)[C@@H]3O)c2cc1C,"Ubiquitin-associated protein 2 (Homo sapiens, UniProt Q5T6F2)",,,lysate,0.045 µM
COc1ccc2[nH]c(C)c(/C=C/C(=O)c3ccncc3)c2c1,PIKFYVE,competition with immobilised ligand,,,0.0069 µM
NC(=O)c1ccc[n+]([C@@H]2O[C@H](COP(=O)([O-])OP(=O)(O)OC[C@H]3O[C@@H](n4cnc5c(N)ncnc54)[C@H](O)[C@@H]3O)[C@@H](O)[C@H]2O)c1,NAD-dependent histone deacetylase SIR2,SPR,,,0.575 µM
CCC(=O)N1CCC(C(=O)N(C)CC(=O)N2CCN(c3nc(-c4cnc(N)nc4C(F)F)nc(N4CCOCC4)n3)CC2)CC1,PIK3CB,,,,0.0077 µM
Nc1nc(=O)c2c([nH]1)NC[C@H](CNc1ccc(C(=O)N[C@@H](CCC(=O)O)C(=O)O)cc1)N2C=O,mnmE,ITC,pH 7.5,,0.26 µM
CCOc1ccc2[nH]c(C)c(/C=C/C(=O)c3ccncc3)c2c1,PIKFYVE,competition with immobilised ligand,,,0.023 µM
O=c1ccn([C@@H]2O[C@H](CO)[C@@H](O)[C@H]2O)c(=O)[nH]1,UCK2,fluorescence,,,0.0058 µM
